CR mimetic SO = reduction of superoxide in aged yeast, primary screen, HTS. 330,000 tested, 0.18% active. superoxide response (% of plate mean), % at 10 µM. AID 2690, 2010. S. cerevisiae aged cells, superoxide DHE fluorescence; active compounds read low;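 active = superoxide response under a set limit, about three screen SD below normal, cut at about 65% in these data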;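 also: yeast aged for seven days with compound at 30 °C before DHE staining; 100% = average MFI of all compound-treated wells on the plate with controls excluded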
PolyA inhibitor = polyadenylation inhibitors in yeast reporter cells, primary screen, luminescence, S. cerevisiae. S. cerevisiae SKY197-pL101 polyadenylation reporter, beta-gal luminescence; efflux-impaired pdr1/pdr3 knockout yeast; score 100 = 6 SD above DMSO. activity score, % at 12 µM. 300,000 tested, 0.02% active;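 active = lowest replicate activity score at least 50, where 100 means six control SD above control mean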;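 also: yeast exposed to compound for 9 h at 30 °C; higher score means more reporter readthrough which indicates perturbed polyadenylation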
STK33 inh = inhibitors of purified STK33 kinase, primary screen, biochemical, ADP-Glo luminescence, homogeneous, cell-free; inhibition, % at 10 µM; 320,000 tested, 0.073% active; Serine/threonine-protein kinase 33 (Homo sapiens), Q9BYT3; MBP phosphorylation;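 active = inhibition at or above 25%, using the most active replicate where run in duplicate; inactive = inhibition below 25%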
Target sequence (Q9BYT3 whole entry, looked up): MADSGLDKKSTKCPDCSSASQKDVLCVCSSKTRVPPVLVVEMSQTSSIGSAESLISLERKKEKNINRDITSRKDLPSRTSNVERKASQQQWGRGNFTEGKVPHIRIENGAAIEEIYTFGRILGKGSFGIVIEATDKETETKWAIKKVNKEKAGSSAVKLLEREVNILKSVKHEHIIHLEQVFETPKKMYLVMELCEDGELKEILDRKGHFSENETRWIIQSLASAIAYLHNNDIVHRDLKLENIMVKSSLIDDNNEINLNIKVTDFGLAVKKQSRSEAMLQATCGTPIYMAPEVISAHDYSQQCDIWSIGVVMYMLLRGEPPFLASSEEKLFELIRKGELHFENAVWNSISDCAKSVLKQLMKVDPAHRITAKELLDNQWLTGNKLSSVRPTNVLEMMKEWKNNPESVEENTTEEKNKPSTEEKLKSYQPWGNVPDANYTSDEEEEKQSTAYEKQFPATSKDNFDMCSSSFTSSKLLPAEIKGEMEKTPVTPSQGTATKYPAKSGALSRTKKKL
GSK3beta inhib = human GSK3beta kinase inhibitors, primary screen, biochemical, cell-free homogeneous, HTS. activity score (negative = inhibition), % at 10 µM. GST-GSK3beta kinase, ADP-Glo luminescence, 60 min; active compounds read low. 300,000 tested, 0.038% active. Glycogen synthase kinase-3 beta (Homo sapiens), P49841;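 active = more than half of replicate wells score below -50%, meaning over 50% inhibition versus plate controls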;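 also: 0% = median DMSO wells and -100% = median GW8510 positive control wells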
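test system = GST-tagged human GSK3beta kinase, cell-free | reagent = 25 µM ATP with peptide substrate | dosing = one dose of 10 µM per compound | schedule = 60 min reaction, RT | detection = luminescent ADP-Glo measurement of ADP formed | control set = DMSO neutral wells and GW8510 at 20 µM as positive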
GSK3A inh = blockers of GSK3A enzyme activity – biochemical, luminescence, cell-free homogeneous, HTS, primary screen; 320,000 tested, 0.1% active; Glycogen synthase kinase-3 alpha (Homo sapiens), P49840; GSK-3 alpha kinase, ADP-Glo luminescence, 60 min; inhibition, % at 10 µM;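 active = more than half of replicates show inhibition above 20%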;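 also: GST-tagged GSK-3 alpha with peptide substrate and 25 µM ATP; 0% = DMSO neutral wells and 100% = GW8510 positive control wells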
AI-2 QS mod = Vibrio harveyi AI-2 quorum sensing modulators, primary screen, JMH597 strain, luminescence/OD600 ratio | Vibrio harveyi JMH597 AI-2 luminescence/OD600 ratio, 9 h; active compounds read low; strain lacks LuxN and CqsS sensors; 0 = neutral-control median | activity change, % at 7.5 µM | 300,000 tested, 0.4% active | AID 2094, 2009; in the data active = activity change below about -75%, passing the limit was not always enough;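 also: luminescence divided by OD600 gain over 9 h not by final OD600 alone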
Superoxide pick = superoxide lowering in aged yeast cells, confirmation, cherry picked compounds. shares compounds with CR mimetic SO. S. cerevisiae aging, superoxide DHE fluorescence; active compounds read low. superoxide response (% of plate), % at 10 µM. 850 tested, 1% active;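 active = superoxide signal below 65% of the plate average of sample wells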;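 also: cells aged with compound for 7 days at 30 degrees C before staining; 100% equals mean DHE fluorescence of all compound wells on the plate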
DHE counter = DHE quenching or ROS scavenging interference in aged yeast, artefact control for yeast caloric restriction mimetic project, S. cerevisiae BY4741, flow cytometry. shares compounds with CR mimetic SO. DHE fluorescence; active compounds read low. fluorescence response, % at 10 µM. 850 tested, under 10 active. AID 435000, 2010;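 active = fluorescence response below 15%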;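 also: percent of the mean fluorescence averaged over all compound wells on the plate; lower means stronger quenching of DHE signal or ROS scavenging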
Active calls of the source: *; · = no result given. Only some compounds are listed: those with a hit (about 0.72% of all), similar ones and a draw of the others.

SMILES	CR mimetic SO	PolyA inhibitor	STK33 inh	GSK3beta inhib	GSK3A inh	AI-2 QS mod	Superoxide pick	DHE counter
CCC(C)c1ccc(C(C)NC(=S)NC2CCCCC2)cc1 (stereo not given)	50*	-3	11	0	9	18	84	90
COc1cc(OC)cc(C(=O)NNS(=O)(=O)c2ccc(F)cc2)c1	92	5	0	-5	0	5	·	·
CCOc1ccc2c(c1)c(=O)c(S(=O)(=O)c1ccc(CC)cc1)cn2C	97	3	-1	3	-4	16	·	·
O=C(O)c1cccnc1Sc1ccccc1Cl	91	-1	·	-1	·	-2	·	·
Cc1ccc(-c2nc3ccccc3c(=O)n2O)cc1	59*	-3	0	0	-2	16	92	111
O=C(NC(=S)NNC(=O)c1cnccn1)c1ccc(Cl)cc1	53*	3	0	2	6	34	111	92
O=C(/C=C/c1ccc(OC2CSC2)cc1)c1ccc(Cl)cc1	63*	14	-1	-3	4	17	99	86
N#Cc1ccc(S(=O)(=O)N2CCN(C(=O)[C@@H]3CCCN3C(=O)c3cccs3)CC2)cc1	112	·	1	·	12	·	·	·
O=C(NCCc1ccccc1)C(=O)NCC1OCCCN1S(=O)(=O)c1cc(F)ccc1F (stereo not given)	97	26	0	-3	-2	8	·	·
O=C(CN1C(=O)NC2(CCc3ccccc32)C1=O)NCC(=O)Nc1ccc(F)cc1 (stereo not given)	108	·	-2	·	-2	·	·	·
Cc1cc(C)n2nc(-c3ccccc3)c(-c3ccccc3)c2n1	93	-22	0	2	-1	7	95	92
O=C(Nc1scc(-c2ccccc2)c1C(=O)O)c1ccc(F)cc1	123	10	0	4	-1	25	·	·
C[C@H]1CN(CCc2ccccc2)C(=O)[C@@H]1CC(=O)NCc1ccccc1	97	26	-1	0	6	8	·	·
CCOc1ccccc1C(=O)N1CCN(c2cccc(Cl)c2)CC1	119	-10	2	3	-1	24	98	91
Cc1cnc(NC(=O)CN2CCN(c3ccccn3)CC2)s1	114	-4	0	9	9	5	·	·
COC(=O)Cn1nc(C)c2ccccc2c1=O	103	-6	-1	1	2	-15	·	·
CC1CCCCN1S(=O)(=O)c1ccc(C(=O)Nc2nnc(-c3ccco3)o2)cc1 (stereo not given)	102	-18	-1	-1	2	41	99	91
NC(=O)c1nsc(C(=O)N(CC(=O)NCc2ccccc2)c2ccc(F)cc2)c1N	93	7	0	-8	-1	14	·	·
COc1ccc(/C=C(/NC(=O)c2ccccc2)C(=O)N2CCOCC2)cc1OC	88	19	0	6	5	-1	·	·
CC(=O)c1ccc(N=Nc2c(C)[nH][nH]c2=O)cc1	107	-10	3	-8	26	42	·	·
O=C(COc1ccc2c3c(c(=O)oc2c1)CCCC3)N1CCN(c2ccccc2)CC1	79	-14	-1	3	-1	3	·	·
O=C1CSC(c2ccc([N+](=O)[O-])cc2)N1c1ccc(O)cc1 (stereo not given)	92	19	-1	-3	0	2	·	·
COc1cc([N+](=O)[O-])ccc1NC(=O)NCC1CCN(Cc2ccc(Cl)cc2)CC1	30*	25	2	3	5	24	104	111
Nc1cc2c3c(cccc3c1)C(=O)N(CCN1CCCC1)C2=O	48*	-7	0	-3	0	23	100	105
CCCCC1=CC2=CC(=O)C(C)(OC(=O)CC)C(=O)C2=CN1C1CCCC1 (stereo not given)	90	15	1	1	3	46	·	·
SMILES	CR mimetic SO	PolyA inhibitor	STK33 inh	GSK3beta inhib	GSK3A inh	AI-2 QS mod	Superoxide pick	DHE counter
Cc1ccc(NC(=O)CSc2ccc(-c3cccnc3)nn2)c(C)c1	88	8	0	2	-2	-1	·	·
COc1cc(/C=N/NC(=O)CCN2CCN(c3ccccc3)CC2)cc(OC)c1OC	110	·	-1	1	·	21	·	·
COc1ccc(F)cc1S(=O)(=O)Nc1ccc(C)cc1	98	-15	-1	4	3	15	103	92
N#C/C(=N\Nc1c(Cl)cccc1Cl)C(=O)NN	94	-14	14	-24	75*	20	110	119
O=C1NC(=O)/C(=C/c2cccc3ccccc23)S1	105	-5	2	5	8	72	·	·
CCOc1ccc2c(c1)C(C)=CC(C)(C)N2	65*	·	0	·	-5	·	103	90
Cc1cccc(C(=O)NC(=S)NCc2ccccc2)c1	92	5	-2	2	-6	-13	·	·
COc1cc(NS(=O)(=O)c2ccc(NC(=O)/C=C/C(=O)O)cc2)nc(OC)n1	102	0	0	-2	-6	-42	·	·
CCOc1ccc(Cl)cc1S(=O)(=O)N1CCC(C(=O)NC2CC2)CC1	102	12	-1	0	-2	6	·	·
CCCCc1cc(=O)oc2cc(OCC(=O)N3CCC(C(=O)O)(c4ccccc4)CC3)ccc12	64*	-1	1	3	-2	5	113	95
COc1ccc(S(=O)(=O)Nc2noc3ccccc23)cc1OC	54*	-27	0	-2	0	52	83	97
CCOC(=O)c1ccc(NC(=O)CSc2ccc(-c3ccccn3)nn2)cc1	114	-5	-1	-5	2	1	116	91
CCNS(=O)(=O)c1ccc(NC(=S)NCc2ccco2)cc1	123	-15	0	-1	3	19	·	·
CCc1ccc2c(c1)C(C)=CC(C)(C)N2	96	-6	-1	-4	1	-1	·	·
COCc1nnc(NC(=O)c2ccc(S(=O)(=O)N3CCCc4ccccc43)cc2)o1	96	-4	0	8	·	37	102	96
C/C(=N\O)c1ccc(Cl)c(Cl)c1	98	13	1	4	-3	11	·	·
CCn1c(=O)c2c(O)cc(=O)oc2c2ccccc21	48*	2	-1	-1	7	32	82	101
CCCOc1ccc2cc(-c3ccccn3)c(=O)oc2c1	60*	-29	1	-5	5	13	100	95

Compound activity: PubChem BioAssay, several laboratories
